Experimental data taken from ChEMBL document CHEMBL1138229, “Novel cyano- and amidino-substituted derivatives of styryl-2-benzimidazoles and benzimidazo[1,2-a]quinolines. Synthesis, photochemical synthesis, DNA binding, and antitumor evaluation, part 3” (J Med Chem, 2007).
Calls of active or inactive are those of the source. No cut-off for these calls is given here.

What was measured:
SW-620 [1] = assay: Cell cycle arrest in human SW620 cells assessed as accumulation at G1/G0 phase after 24 hrs at 5 uM; assay type: functional
Outline: (§1)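 Cells seeded at 2 × 10^5 per well and incubated overnight before compound at 5 × 10^-6 M. After 24, 48 or 72 h, attached and floating cells were pooled, PBS-washed and fixed in 70% ethanol. RNase A (0.1 µg/µl, 37 °C, 15 min), then propidium iodide 1 µg/mL; flow cytometry of 20 000 events. Results given as percent of cells per phase; significance at p < 0.05.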

MIA PaCa-2 = assay: Antitumor activity against human MiaPaCa2 cells after 72 hrs by MTT assay; assay type: functional, cell-based; conditions: MIA PaCa-2, 72 h
Outline: (§2)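 Cells from ATCC grown as monolayers in DMEM with 10% FBS, 2 mM L-glutamine, penicillin/streptomycin, 5% CO2, 37 °C. Seeded on day 0 at 1 × 10^4/mL (2 × 10^4/mL for MCF-7). Five 10-fold dilutions (10^-8 to 10^-4 mol/L) added, then 72 h exposure. MTT read at 570 nm; percent growth vs time-zero and untreated controls. IC50 by linear regression; quadruplicates, three experiments.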

[2] = Antiproliferative activity against human […] fibroblast after 72 hrs by MTT assay; assay type: functional; outline: as §2
MCF7 = assay: Antitumor activity against human MCF7 cells after 72 hrs by MTT assay; assay type: functional, cell-based; conditions: MCF7, 72 h; outline: as §2
SW-620 [3] = assay: Cell cycle arrest in human SW620 cells assessed as accumulation at G1/G0 phase after 72 hrs at 5 uM; assay type: functional; outline: as §1
SW-620 [4] = assay: Cell cycle arrest in human SW620 cells assessed as accumulation at Sub G1 phase after 24 hrs at 5 uM; assay type: functional; outline: as §1
SW-620 [5] = assay: Cell cycle arrest in human SW620 cells assessed as accumulation at G2/M phase after 48 hrs at 5 uM; assay type: functional; outline: as §1
HeLa [6] = assay: Antitumor activity against human HeLa cells after 72 hrs by MTT assay; assay type: functional, cell-based; outline: as §2
HEp-2 = assay: Antitumor activity against human Hep2 cells after 72 hrs by MTT assay; assay type: functional, cell-based; conditions: HEp-2, 72 h; outline: as §2
SW-620 [7] = assay: Cell cycle arrest in human SW620 cells assessed as accumulation at G2/M phase after 72 hrs at 5 uM; assay type: functional; outline: as §1
SW-620 [8] = assay: Cell cycle arrest in human SW620 cells assessed as accumulation at Sub G1 phase after 72 hrs at 5 uM; assay type: functional; outline: as §1
SW-620 [9] = assay: Cell cycle arrest in human SW620 cells assessed as accumulation at G2/M phase after 24 hrs at 5 uM; assay type: functional; outline: as §1
SW-620 [10] = assay: Cell cycle arrest in human SW620 cells assessed as accumulation at Sub G1 phase after 48 hrs at 5 uM; assay type: functional; outline: as §1
SW-620 [11] = assay: Antitumor activity against human SW620 cells after 72 hrs by MTT assay; assay type: functional, cell-based; conditions: SW-620, 72 h; outline: as §2
SW-620 [12] = assay: Cell cycle arrest in human SW620 cells assessed as accumulation at S phase after 24 hrs at 5 uM; assay type: functional; outline: as §1
SW-620 [13] = assay: Cell cycle arrest in human SW620 cells assessed as accumulation at S phase after 48 hrs at 5 uM; assay type: functional; outline: as §1
SW-620 [14] = assay: Cell cycle arrest in human SW620 cells assessed as accumulation at G1/G0 phase after 48 hrs at 5 uM; assay type: functional; outline: as §1
DNA = assay: Binding affinity to calf thymus DNA by thermal melting temperature assay; assay type: nucleic-acid assay; conditions: Bos taurus
Outline: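 ct-DNA (as phosphate concentration) in sodium cacodylate buffer pH 7.0, I = 0.05 mol dm-3. Compound/polynucleotide ratio r = 0.3. Absorbance at 260 nm followed against temperature, ligand absorbance subtracted. Tm taken as transition midpoint by first derivative or tangent method. ΔTm = Tm(complex) − Tm(free DNA), averaged over at least two runs, error ±0.5 °C.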

Homo sapiens = organism: Homo sapiens; assay: Inhibition of Topoisomerase 2-mediated pRYG DNA relaxation activity
Outline: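 Supercoiled pRYG plasmid with 8 units purified topo II in assay buffer. Test compound or etoposide added as 2 µL of a 1 mM stock per 20 µL reaction. Incubation 37 °C for 30 min; stopped with SDS, then proteinase K (50 µg/mL, 37 °C, 15 min). Gel electrophoresis, post-stained with ethidium bromide 0.5 µg/mL, UV imaging of supercoiled-to-relaxed conversion.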

SW-620 [15] = assay: Cell cycle arrest in human SW620 cells assessed as accumulation at S phase after 72 hrs at 5 uM; assay type: functional; outline: as §1
HeLa [16] = assay: Cell cycle arrest in human HeLa cells assessed as accumulation at Sub G1 phase after 48 hrs at 5 uM; assay type: functional; outline: as §1
HeLa [17] = assay: Cell cycle arrest in human HeLa cells assessed as accumulation at G2/M phase after 48 hrs at 5 uM; assay type: functional; outline: as §1
HeLa [18] = assay: Cell cycle arrest in human HeLa cells assessed as accumulation at G0/G1 phase after 72 hrs at 5 uM; assay type: functional; outline: as §1
HeLa [19] = assay: Cell cycle arrest in human HeLa cells assessed as accumulation at G0/G1 phase after 24 hrs at 5 uM; assay type: functional; outline: as §1
HeLa [20] = assay: Cell cycle arrest in human HeLa cells assessed as accumulation at G2/M phase after 72 hrs at 5 uM; assay type: functional; outline: as §1
HeLa [21] = assay: Cell cycle arrest in human HeLa cells assessed as accumulation at Sub G1 phase after 24 hrs at 5 uM; assay type: functional; outline: as §1
HeLa [22] = assay: Cell cycle arrest in human HeLa cells assessed as accumulation at S phase after 72 hrs at 5 uM; assay type: functional; outline: as §1
HeLa [23] = assay: Cell cycle arrest in human HeLa cells assessed as accumulation at S phase after 48 hrs at 5 uM; assay type: functional; outline: as §1
HeLa [24] = assay: Cell cycle arrest in human HeLa cells assessed as accumulation at Sub G1 phase after 72 hrs at 5 uM; assay type: functional; outline: as §1
HeLa [25] = assay: Cell cycle arrest in human HeLa cells assessed as accumulation at G0/G1 phase after 48 hrs at 5 uM; assay type: functional; outline: as §1
HeLa [26] = assay: Cell cycle arrest in human HeLa cells assessed as accumulation at S phase after 24 hrs at 5 uM; assay type: functional; outline: as §1
HeLa [27] = assay: Cell cycle arrest in human HeLa cells assessed as accumulation at G2/M phase after 24 hrs at 5 uM; assay type: functional; outline: as §1

In the case of `C(=C/c1nc2ccc(C3=NCCN3)cc2[nH]1)/c1ccccc1.Cl`, the Activity (SW-620 [1]) is reported as 36%, the IC50 (MIA PaCa-2) is reported as 25 µM and the IC50 [2] is reported as 99 µM. It also gave an IC50 (MCF7) of 17 µM, an Activity (SW-620 [3]) of 49% and an Activity (SW-620 [4]) of 0.5%. It also gave an Activity (SW-620 [5]) of 15%, an IC50 (HeLa [6]) of 35 µM and an IC50 (HEp-2) of 27 µM. It also gave an Activity (SW-620 [7]) of 21%, an Activity (SW-620 [8]) of 0.8% and an Activity (SW-620 [9]) of 19%. For the same compound, the Activity (SW-620 [10]) was 1%, the IC50 (SW-620 [11]) was 45 µM and the Activity (SW-620 [12]) was 45%. The Activity (SW-620 [13]) was 39%, the Activity (SW-620 [14]) was 46% and the ΔTm (DNA) was 1 °C. For the same compound, the Activity (Homo sapiens) was “Active” and the Activity (SW-620 [15]) was 30%.
In the case of `Cl.c1ccc2c(c1)ccc1nc3ccc(C4=NCCN4)cc3n12`, the Activity (HeLa [16]) is reported as 2%, the Activity (SW-620 [1]) is reported as 12% and the Activity (HeLa [17]) is reported as 32%. For the same compound, the Activity (HeLa [18]) was 28%, the IC50 (MIA PaCa-2) was 1 µM and the IC50 [2] was 2 µM. The IC50 (MCF7) was 2 µM, the Activity (SW-620 [3]) was 30% and the Activity (HeLa [19]) was 32%. It also gave an Activity (SW-620 [4]) of 3%, an Activity (HeLa [20]) of 40% and an Activity (SW-620 [5]) of 49%. The Activity (HeLa [21]) was 2%, the Activity (HeLa [22]) was 32% and the IC50 (HeLa [6]) was 2 µM. The IC50 (HEp-2) was 2 µM, the Activity (SW-620 [7]) was 54% and the Activity (SW-620 [8]) was 13%. The Activity (HeLa [23]) was 36%, the Activity (SW-620 [9]) was 49% and the Activity (SW-620 [10]) was 12%. For the same compound, the IC50 (SW-620 [11]) was 0.4 µM, the Activity (SW-620 [12]) was 39% and the Activity (SW-620 [13]) was 26%. It also gave an Activity (HeLa [24]) of 3%, an Activity (HeLa [25]) of 34% and an Activity (SW-620 [14]) of 25%. The Activity (HeLa [26]) was 42%, the ΔTm (DNA) was 4.9 °C and the Activity (Homo sapiens) was “Active”. The Activity (HeLa [27]) was 26% and the Activity (SW-620 [15]) was 17%.
